Reference: ChEMBL document CHEMBL1131326, “Design, synthesis, and antiviral evaluations of 1-(substituted benzyl)-2-substituted-5,6-dichlorobenzimidazoles as nonnucleoside analogues of 2,5,6-trichloro-1-(beta-D-ribofuranosyl)benzimidazole” (J Med Chem, 1998)

Experiments:
Human betaherpesvirus 5 [1] = experiment: Compound was tested for antiviral activity against human cytomegalovirus (HCMV) by plaque reduction assay; type: functional, organism-based
Summary of the method: (§1)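 HFF monolayers infected with about 100 pfu/cm² of HCMV Towne (isolate Po); after adsorption, compound in growth medium added to duplicate wells at four to eight concentrations.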

Human alphaherpesvirus 1 = experiment: Antiviral activity against herpes simplex virus type-1 (HSV-1); type: functional, organism-based
Summary of the method: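 BSC-1 cells (10 000/well, MEM(E) + 10% calf serum) incubated overnight, then given drug in quadruplicate plus HSV-1 KOS at 100 pfu/well; 3 days at 37 °C. ELISA with HRP-conjugated rabbit anti-HSV-1 antibody, TMB substrate, stopped with H₂SO₄, absorbance at 450 and 570 nm; IC50 by regression of % absorbance reduction vs log concentration.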

HFF = experiment: Visual cytotoxicity scored on HFF cells at a time of HCMV plaque enumeration; type: functional, cell-based; conditions: Homo sapiens
Summary of the method: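 Cytotoxicity in stationary HFF cells scored by microscopic inspection of cells not affected by virus, at time of HCMV plaque enumeration, in the plaque-assay plates.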

KB = experiment: Inhibition of KB cell growth determined by quadruplicate assays; type: functional, cell-based; conditions: Homo sapiens
Summary of the method: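 KB cells seeded at 3000-5000/well, overnight at 37 °C, then compound in quadruplicate at six to eight concentrations for 48 h (about two doublings) in CO₂. Cells fixed in 95% ethanol, stained with 0.1% crystal violet, dye eluted with acidified ethanol and read at 570 nm; IC50 by regression vs log concentration.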

CEM-SS [2] = experiment: Cytotoxicity against CEM-SS cells in terms of incorporation of [3H]dThd; type: functional, cell-based; conditions: Homo sapiens
Summary of the method: (§2)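 DNA synthesis in CEM-SS cells measured as uptake of [³H]dThd into total acid-precipitable material; results averaged from duplicate experiments.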

[3] = test system: Human immunodeficiency virus 1; experiment: Activity against HIV-1 by syncytial plaque assay performed in duplicate using CEM-SS cells; type: functional, organism-based; conditions: Human immunodeficiency virus 1, CEM-SS
Summary of the method: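 Syncytial plaque assay: poly-L-lysine-adherent CEM-SS cells infected with HIV-1 strain IIIB with or without compound at selected concentrations; syncytial plaques counted at 30-fold magnification 7 days postinfection; duplicate. IC50 from linear regression of percent inhibition against log concentration.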

[4] = test system: Human immunodeficiency virus 1; experiment: Compound was tested for antiviral activity against HIV-1 resistant to AZT; type: functional, organism-based
Summary of the method: (§3)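 Matched clinical pairs of AZT-sensitive and AZT-resistant HIV-1 (C-691/G762 or H-112/G910, depending on compound series) were tested by syncytial plaque assay in duplicate sets on poly-L-lysine-adherent CEM-SS cells. Syncytial plaques were counted at 30-fold magnification 7 days postinfection. IC50 came from regression of percent inhibition versus log concentration, averaged over duplicate experiments.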

[5] = test system: Human immunodeficiency virus 1; experiment: (§4) Compound was tested for antiviral activity against HIV-1 resistant to TIBO A-17; type: functional, organism-based
Summary of the method: (§5)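 Syncytial plaque assay in duplicate sets on CEM-SS cells made adherent with poly-L-lysine. Virus was the A17 HIV-1 variant, resistant to nonnucleoside RT inhibitors including TIBO, or HIV-2, both from the AIDS Research and Reference Program. Infection was in the presence or absence of compound; syncytial plaques were counted at 30-fold magnification 7 days postinfection. IC50 came from linear regression of percent inhibition against log concentration.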

[6] = test system: Human immunodeficiency virus 1; experiment: Compound was tested for antiviral activity against HIV-1 sensitive to AZT; type: functional, organism-based; summary of the method: as §3
Human betaherpesvirus 5 [7] = experiment: Antiviral activity against human cytomegalovirus (HCMV) by plaque reduction assay; type: functional, organism-based; summary of the method: as §1
[8] = test system: Human immunodeficiency virus 2; experiment: Compound was tested for antiviral activity against HIV-2; type: functional, organism-based
[9] = (§6) Compound was tested for antiviral activity against matched pairs of HIV-1 resistant to AZT; type: functional, Human immunodeficiency virus 1; summary of the method: as §3
[10] = (§7) Compound was tested for antiviral activity against matched pairs of HIV-1 sensitive to AZT; type: functional, Human immunodeficiency virus 1
[11] = as §4; type: functional, Human immunodeficiency virus 1; summary of the method: as §5
CEM-SS [12] = experiment: Compound was tested for activity against HIV-1 by syncytial plaque assay performed in duplicate using CEM-SS cells; type: functional, cell-based; conditions: Homo sapiens
Summary of the method: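 CEM-SS cells made adherent with poly-L-lysine, infected with HIV-1 strain IIIB with or without selected compound concentrations; duplicate sets. Syncytial plaques counted at 30-fold magnification 7 days post-infection. Percent inhibition regressed linearly against log concentration to give IC50; zidovudine positive control in all assays. Values averaged over duplicate or triplicate experiments.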

CEM-SS [13] = experiment: Compounds were tested for cytotoxicity against CEM-SS cells in terms of incorporation of [3H]dThd; type: functional, cell-based; conditions: Homo sapiens; summary of the method: as §2
[14] = test system: Human immunodeficiency virus 2; experiment: Compound was tested for antiviral activity against HIV-2
[15] = Compound was tested for antiviral activity against HIV resistant to TIBO A-17; type: functional, Human immunodeficiency virus 1; summary of the method: as §5
[16] = test system: Human immunodeficiency virus 1; experiment: as §7; type: functional, organism-based; summary of the method: as §3
[17] = test system: Human immunodeficiency virus 1; experiment: as §6; type: functional, organism-based; summary of the method: as §3

Which IC50 (Human betaherpesvirus 5 [1]) does the source give for `Clc1cc2nc(NC3CC3)n(Cc3ccccc3)c2cc1Cl` here?
The IC50 was 18 µM.

What about the IC50 (Human alphaherpesvirus 1) of the same compound?
The IC50 was > 100 µM.

And the IC50 (HFF)?
Its IC50 is 33 µM.

What about the IC50 (KB) of the same compound?
The IC50 was 60 µM.

With `Cc1cccc(Cn2c(Br)nc3cc(Cl)c(Cl)cc32)c1` as the compound, how does the IC50 (CEM-SS [2]) read?
The IC50 was > 100 µM.

And the IC50 [3]?
Its IC50 is 3.5 µM.

What about the IC50 [4] of the same compound?
The IC50 was 9 µM.

And the IC50 [5]?
The IC50 was 17 µM.

What about the IC50 [6] of the same compound?
Its IC50 is 8.7 µM.

And the IC50 (Human betaherpesvirus 5 [7])?
The IC50 was > 100 µM.

And the IC50 (HFF)?
The IC50 was > 100 µM.

What about the IC50 [8] of the same compound?
Its IC50 is 143 µM.

What does the source list for `Cc1cccc(Cn2c(Cl)nc3cc(Cl)c(Cl)cc32)c1`?
IC50 (CEM-SS [2]): > 100 µM; IC50 [3]: 14 µM; IC50 [9]: 13 µM; IC50 (Human betaherpesvirus 5 [7]): > 100 µM; IC50 (Human alphaherpesvirus 1): > 100 µM; IC50 (HFF): > 100 µM; IC50 [10]: 37 µM; IC50 [11]: 16 µM; IC50 [8]: > 30 µM; IC50 (KB): > 100 µM

For `Cc1cn([C@H]2C[C@H](N=[N+]=[N-])[C@@H](CO)O2)c(=O)[nH]c1=O` [ZIDOVUDINE], which IC50 (CEM-SS [12]) is on record?
Its IC50 is 0.0026 µM.

And the IC50 (CEM-SS [13])?
Its IC50 is 1.9 µM.

For `Fc1ccc(Cn2c(Cl)nc3cc(Cl)c(Cl)cc32)cc1`, which IC50 (CEM-SS [2]) is on record?
Its IC50 is > 100 µM.

What about the IC50 [3] of the same compound?
Its IC50 is 37 µM.

And the IC50 [5]?
Its IC50 is 19 µM.

And the IC50 (Human betaherpesvirus 5 [7])?
The IC50 was > 100 µM.

What about the IC50 (Human alphaherpesvirus 1) of the same compound?
Its IC50 is > 100 µM.

And the IC50 (HFF)?
The IC50 was > 100 µM.

What about the IC50 [14] of the same compound?
Its IC50 is > 30 µM.

What about the IC50 (KB) of the same compound?
The IC50 was > 100 µM.

What does the source list for `O=[N+]([O-])c1ccc(Cn2c(Br)nc3cc(Cl)c(Cl)cc32)cc1`?
IC50 (CEM-SS [2]): > 100 µM; IC50 [3]: 14 µM; IC50 [9]: 6.9 µM; IC50 (Human betaherpesvirus 5 [7]): > 100 µM; IC50 (HFF): > 100 µM; IC50 [10]: 11 µM; IC50 [15]: 11 µM; IC50 [8]: 66 µM; IC50 (KB): 40 µM

With `Clc1ccc(Cn2c(Cl)nc3cc(Cl)c(Cl)cc32)cc1` as the compound, how does the IC50 (CEM-SS [2]) read?
Its IC50 is > 100 µM.

What about the IC50 [9] of the same compound?
Its IC50 is 255 µM.

What about the IC50 (CEM-SS [12]) of the same compound?
Its IC50 is 9.1 µM.

And the IC50 (Human betaherpesvirus 5 [7])?
Its IC50 is > 100 µM.

And the IC50 (Human alphaherpesvirus 1)?
The IC50 was > 100 µM.

And the IC50 (HFF)?
The IC50 was > 100 µM.

And the IC50 [10]?
The IC50 was 30 µM.

And the IC50 [11]?
The IC50 was 19 µM.

What about the IC50 [8] of the same compound?
Its IC50 is > 30 µM.

And the IC50 (KB)?
Its IC50 is > 100 µM.

Which IC50 [16] does the source give for `O=[N+]([O-])c1cccc(Cn2c(Br)nc3cc(Cl)c(Cl)cc32)c1` here?
The IC50 was 8.7 µM.

What about the IC50 (CEM-SS [2]) of the same compound?
The IC50 was > 100 µM.

What about the IC50 [3] of the same compound?
Its IC50 is 5.3 µM.

And the IC50 [5]?
The IC50 was 1 µM.

And the IC50 [17]?
Its IC50 is 11 µM.

And the IC50 (Human betaherpesvirus 5 [7])?
Its IC50 is > 100 µM.

What about the IC50 (HFF) of the same compound?
Its IC50 is > 100 µM.

And the IC50 [8]?
Its IC50 is 28 µM.

What about the IC50 (KB) of the same compound?
The IC50 was 150 µM.
